Reference: ChEMBL document CHEMBL1649390, “New (RS)-benzoxazepin-purines with antitumour activity: The chiral switch from (RS)-2,6-dichloro-9-[1-(p-nitrobenzenesulfonyl)-1,2,3,5-tetrahydro-4,1-benzoxazepin-3-yl]-9H-purine” (Eur J Med Chem, 2011)

How the values were obtained:
MCF7 [1] = experiment: Induction of apoptosis in human MCF7 cells assessed as viable cells at IC50 concentration after 48 hrs using V-FITC and propidium iodide staining by flow cytometry (reference value: 86.26 +/- 7.25 %)
MCF7 [2] = experiment: Induction of apoptosis in human MCF7 cells assessed as early apoptotic cells at IC50 concentration after 48 hrs using V-FITC and propidium iodide staining by flow cytometry relative to control; assay type: functional
MCF7 [3] = experiment: Induction of apoptosis in human MCF7 cells assessed as early apoptotic cells at IC50 concentration after 24 hrs using V-FITC and propidium iodide staining by flow cytometry relative to control; assay type: functional
MCF7 [4] = experiment: Induction of apoptosis in human MCF7 cells assessed as necrotic cells at IC50 concentration after 48 hrs using V-FITC and propidium iodide staining by flow cytometry (reference value: 12.61 +/- 7.50 %); assay type: functional
MCF7 [5] = experiment: Cytotoxicity against human MCF7 cells expressing wild type p53 and ras mutant […]; assay type: functional, cell-based
MCF7 [6] = experiment: Induction of apoptosis in human MCF7 cells assessed as late apoptotic cells at IC50 concentration after 24 hrs using V-FITC and propidium iodide staining by flow cytometry (reference value: 0.03 +/- 0.01 %); assay type: functional
MCF7 [7] = experiment: Induction of apoptosis in human MCF7 cells assessed as late apoptotic cells at IC50 concentration after 24 hrs using V-FITC and propidium iodide staining by flow cytometry (reference value: 1.11 +/- 0.24 %); assay type: functional
MCF7 [8] = experiment: Induction of apoptosis in human MCF7 cells assessed as necrotic cells at IC50 concentration after 24 hrs using V-FITC and propidium iodide staining by flow cytometry (reference value: 9.55 +/- 0.21 %); assay type: functional
MCF7 [9] = experiment: Induction of apoptosis in human MCF7 cells assessed as cell viability at IC50 concentration after 24 hrs using V-FITC and propidium iodide staining by flow cytometry (reference value: 90.42 +/- 0.63 %); assay type: functional
[10] = Therapeutic index, ratio of IC50 for human MCF10A cells to IC50 for human MCF7 cells expressing wild type p53 and ras mutant; assay type: cell-based; settings: MCF10A cells versus MCF7 cells (wild type p53, ras mutant), read-out: Ratio IC50
Procedure, shortened: (§1)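 Ratio of IC50 in non-tumour MCF-10A to IC50 in the tumour line, both from the SRB growth assay described for cytotoxicity.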

[11] = Therapeutic index, ratio of IC50 for human MCF10A cells to IC50 for human MDA-MB-231 cells expressing high level of p53; assay type: cell-based; settings: MCF10A cells versus MDA-MB-231 cells (high level of p53), read-out: Ratio IC50
Procedure, shortened: as §1

MDA-MB-231 [12] = experiment: Cytotoxicity against human MDA-MB-231 cells expressing high level of p53 […]; assay type: functional, cell-based
[13] = Cytotoxicity against human MCF10A cells […] by SRB assay; assay type: cell-based; settings: MCF-10A
MCF7 [14] = experiment: Cell cycle arrest in human MCF7 cells assessed as accumulation at G2/M phase after 48 hrs using propidium iodide staining by flow cytometry (reference value: 1.57 +/- 2.12 %); assay type: functional
MDA-MB-231 [15] = experiment: Cell cycle arrest in human MDA-MB-231 cells assessed as accumulation at G0/G1 phase after 48 hrs using propidium iodide staining by flow cytometry (reference value: 42.06 +/- 0.01 %); assay type: functional
[16] = Cell cycle arrest in human MCF10A cells assessed as accumulation at G0/G1 phase after 48 hrs using propidium iodide staining by flow cytometry (reference value: 65.70 +/- 1.14 %); assay type: ADME, cell-based; settings: mcf-10a
MCF7 [17] = experiment: Cell cycle arrest in human MCF7 cells assessed as accumulation at G0/G1 phase after 48 hrs using propidium iodide staining by flow cytometry (reference value: 89.88 +/- 1.73 %); assay type: functional
[18] = Cell cycle arrest in human MCF10A cells assessed as accumulation at S phase after 48 hrs using propidium iodide staining by flow cytometry (reference value: 21.78 +/- 0.46 %); assay type: ADME, cell-based; settings: mcf-10a
MDA-MB-231 [19] = experiment: Cell cycle arrest in human MDA-MB-231 cells assessed as accumulation at G2/M phase after 48 hrs using propidium iodide staining by flow cytometry (reference value: 31.59 +/- 0.03 %); assay type: functional
MCF7 [20] = experiment: Cell cycle arrest in human MCF7 cells assessed as accumulation at S phase after 48 hrs using propidium iodide staining by flow cytometry (reference value: 8.55 +/- 0.40 %); assay type: functional
[21] = Cell cycle arrest in human MCF10A cells assessed as accumulation at G2/M phase after 48 hrs using propidium iodide staining by flow cytometry (reference value: 12.55 +/- 0.68 %); assay type: ADME, cell-based; settings: mcf-10a
MDA-MB-231 [22] = experiment: Cell cycle arrest in human MDA-MB-231 cells assessed as accumulation at S phase after 48 hrs using propidium iodide staining by flow cytometry (reference value: 26.35 +/- 0.03 %); assay type: functional

SMILES | viability (MCF7 [1]) [%] | Activity (MCF7 [2]) [%] | Activity (MCF7 [3]) [%] | Activity (MCF7 [4]) [%] | IC50 (MCF7 [5]) [nM] | Activity (MCF7 [6]) [%] | Activity (MCF7 [7]) [%] | Activity (MCF7 [8]) [%] | Activity (MCF7 [9]) [%] | selectivity ratio [10] | selectivity ratio [11] | IC50 (MDA-MB-231 [12]) [nM] | IC50 [13] [nM] | also measured
Clc1nc(Sc2ccccc2)c2ncn(C3CNc4ccccc4CO3)c2n1 (racemic) | 76.3 | 15.81 | 0.07 | 4.01 | 13800 | 0.07 | 3.88 | 7.55 | 83.09 |  |  |  |  | 
COC(CN(c1ccccc1CO)S(=O)(=O)c1ccc([N+](=O)[O-])cc1)n1cnc2c(Cl)nc(Cl)nc21 (racemic) | 49.71 | 43.3 | 0.02 | 4.81 | 355 | 0.18 | 2.17 | 4.88 | 94.76 | 5.25 | 4.55 | 409 | 1860 | 
O=[N+]([O-])c1ccc(S(=O)(=O)N2CC(n3cnc4c(Br)ncnc43)OCc3ccccc32)cc1 (racemic) | 51.04 | 35.64 | 0.01 | 10.92 | 1230 | 0.01 | 2.4 | 4.26 | 95.7 |  |  |  |  | 
O=S(=O)(c1ccccc1NO)N1CC(n2cnc3c(Cl)nc(Cl)nc32)OCc2ccccc21 (racemic) | 70.82 | 18.73 | 0 | 5.52 | 1530 | 0.11 | 4.92 | 9.11 | 90.86 | 0.8 | 2.53 | 487 | 1230 | 
O=[N+]([O-])c1ccccc1S(=O)(=O)N1CC(n2cnc3c(I)nc(Cl)nc32)OCc2ccccc21 (racemic) | 58.32 | 24.27 | 0 | 8.08 | 610 | 0.08 | 9.33 | 7.69 | 92.22 | 0.57 | 1.37 | 256 | 351 | Activity (MCF7 [14]): 6.38%; Activity (MDA-MB-231 [15]): 40.38%; Activity [16]: 66.69%; Activity (MCF7 [17]): 84.1%; Activity [18]: 21.98%; Activity (MDA-MB-231 [19]): 30.3%; Activity (MCF7 [20]): 9.53%; Activity [21]: 11.34%; Activity (MDA-MB-231 [22]): 28.82%
O=[N+]([O-])c1ccccc1S(=O)(=O)N1CC(n2cnc3nc(Cl)nc(Cl)c32)OCc2ccccc21 (racemic) | 79.78 | 13.93 | 0.02 | 2.48 | 990 | 0.02 | 3.8 | 4.94 | 95.03 | 1.27 | 4 | 318 | 1260 | 
Cc1cn(C2C[S+]([O-])c3ccccc3CO2)c(=O)[nH]c1=O (racemic) |  |  |  |  | 30000 |  |  |  |  |  |  |  |  | 
c1ccc(Sc2nc(Sc3ccccc3)c3ncn(C4CNc5ccccc5CO4)c3n2)cc1 (racemic) | 71.84 | 18.64 | 0 | 4.98 | 9710 | 0.07 | 4.52 | 12.68 | 87.29 |  |  |  |  | 
O=[N+]([O-])c1ccc(S(=O)(=O)N2C[C@H](n3cnc4c(Cl)nc(Cl)nc43)OCc3ccccc32)cc1 | 44.55 | 41.99 | 0.68 | 2.94 | 190 | 0.51 | 10.51 | 10.23 | 88.56 |  |  | 110 |  | Activity (MCF7 [14]): 1.22%; Activity (MDA-MB-231 [15]): 50.78%; Activity [16]: 65.33%; Activity (MCF7 [17]): 87.22%; Activity [18]: 22%; Activity (MDA-MB-231 [19]): 46.24%; Activity (MCF7 [20]): 11.06%; Activity [21]: 12.68%; Activity (MDA-MB-231 [22]): 2.98%
Cc1cn(C2CN(S(=O)(=O)c3ccc([N+](=O)[O-])cc3)c3ccccc3CO2)c(=O)[nH]c1=O (stereo not drawn) |  |  |  |  | 39800 |  |  |  |  |  |  |  |  | 
O=[N+]([O-])c1ccccc1S(=O)(=O)N1CC(n2cnc3c(Br)ncnc32)OCc2ccccc21 (racemic) | 67.6 | 24.43 | 0 | 3.76 | 3620 | 0 | 4.19 | 8.04 | 91.95 |  |  |  |  | 
CC(=O)O[C@H]1C(=O)[C@@]2(C)[C@H]([C@H](OC(=O)c3ccccc3)[C@]3(O)C[C@H](OC(=O)[C@H](O)[C@@H](NC(=O)c4ccccc4)c4ccccc4)C(C)=C1C3(C)C)[C@]1(OC(C)=O)CO[C@@H]1C[C@@H]2O [PACLITAXEL] |  |  |  |  |  |  |  |  |  |  |  |  |  | Activity (MCF7 [14]): 18.5%; Activity (MDA-MB-231 [15]): 100%; Activity [16]: 36.76%; Activity (MCF7 [17]): 62.48%; Activity [18]: 39.75%; Activity (MDA-MB-231 [19]): 0%; Activity (MCF7 [20]): 19.01%; Activity [21]: 23.5%; Activity (MDA-MB-231 [22]): 0%
O=c1[nH]cc(F)c(=O)[nH]1 [FLUOROURACIL] |  |  |  |  |  |  |  |  |  |  |  |  |  | Activity (MCF7 [14]): 8.06%; Activity (MDA-MB-231 [15]): 38.98%; Activity [16]: 34.2%; Activity (MCF7 [17]): 87.4%; Activity [18]: 55.74%; Activity (MDA-MB-231 [19]): 25.63%; Activity (MCF7 [20]): 6.06%; Activity [21]: 9.56%; Activity (MDA-MB-231 [22]): 35.39%
Cc1cn(C2CS(=O)(=O)c3ccccc3CO2)c(=O)[nH]c1=O (racemic) |  |  |  |  | 12700 |  |  |  |  |  |  |  |  | 
Cc1cn(C2CN(S(=O)(=O)c3ccccc3[N+](=O)[O-])c3ccccc3CO2)c(=O)[nH]c1=O (racemic) |  |  |  |  | 45200 |  |  |  |  |  |  |  |  | 
O=[N+]([O-])c1ccc(S(=O)(=O)N2C[C@@H](n3cnc4c(Cl)nc(Cl)nc43)OCc3ccccc32)cc1 | 63.98 | 28.82 | 0.1 | 1.84 | 100 | 0.34 | 5.35 | 10.37 | 89.36 |  |  | 110 |  | Activity (MCF7 [14]): 3.1%; Activity (MDA-MB-231 [15]): 39.97%; Activity [16]: 64.22%; Activity (MCF7 [17]): 89.02%; Activity [18]: 25.02%; Activity (MDA-MB-231 [19]): 30.67%; Activity (MCF7 [20]): 7.88%; Activity [21]: 10.76%; Activity (MDA-MB-231 [22]): 29.37%
O=[N+]([O-])c1ccccc1S(=O)(=O)N1CC(n2cnc3c(Cl)nc(Cl)nc32)OCc2ccccc21 (racemic) | 74.31 | 19.61 | 0.01 | 3.43 | 383 | 0.01 | 2.64 | 8.33 | 91.65 | 4 | 5.5 | 280 | 1530 | 
Nc1ccccc1S(=O)(=O)N1CC(n2cnc3c(Cl)nc(Cl)nc32)OCc2ccccc21 (racemic) | 76.34 | 18.89 | 0.02 | 1.99 | 820 | 0.28 | 2.77 | 17.61 | 82.1 | 1.85 | 3.25 | 467 | 1520 | 
